Assay results as given in ChEMBL document CHEMBL1124180, “Asymmetric synthesis and properties of the enantiomers of the antibacterial agent 7-(3-aminopyrrolidin-1-yl)-1-(2,4-difluorophenyl)-1,4-dihydro-6- fluoro-4-oxo-1,8-naphthyridine-3-carboxylic acid hydrochloride” (J Med Chem, 1988).

Tests used:
Type in all cases: functional
Klebsiella pneumoniae = experiment: In vitro activity against Klebsiella pneumoniae (ATCC 8045).
In short: (§1)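 MIC determined by agar dilution on brain-heart infusion agar under aerobic conditions.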

Clostridioides difficile [1] = experiment: In vitro activity against Clostridium difficile (ATCC 9689)
[2] = tested on: Prevotella melaninogenica; experiment: In vitro activity against Bacteroides melaninogenicus (ATCC 25845).
In short: (§2)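 MIC determined under anaerobic conditions on Wilkins-Chalgren agar.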

Clostridium perfringens [3] = experiment: In vitro activity against Clostridium perfringens (788)
Thomasclavelia ramosa = experiment: In vitro activity against Clostridium romosum (7)
Escherichia coli [4] = experiment: In vitro activity against Escherichia coli (SS).
In short: (§3)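 MIC for aerobic bacteria, measured on brain-heart infusion agar.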

Staphylococcus aureus [5] = experiment: In vitro activity against Staphylococcus aureus(ATCC 6538P); in short: as §1
Peptostreptococcus = experiment: In vitro activity against Peptostreptococcus sp.(TB-11)
In short: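 MIC for anaerobic bacteria, measured on Wilkins-Chalgren agar.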

Bacteroides fragilis [6] = experiment: In vitro activity against Bacteroides fragilis (105AT25285); in short: as §2
[7] = tested on: Bacteroides thetaiotaomicron; experiment: In vitro activity against thetaiotaomicron (ATCC 29741)
In short: (§4)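 Anaerobic MICs measured by agar dilution on Wilkins-Chalgren agar.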

Cutibacterium acnes = experiment: In vitro activity against Propionibacterium acnes (132); in short: as §2
Bacteroides fragilis [8] = experiment: In vitro activity against Bacteroides fragilis (UC-2); in short: as §2
Burkholderia cepacia = experiment: In vitro activity against Pseudomonas cepacia (296I); in short: as §1
Bacteroides fragilis [9] = experiment: In vitro activity against Bacteroides fragilis (SFM2906A); in short: as §2
Micrococcus luteus [10] = experiment: In vitro activity against Micrococcus luteus (ATCC 9341); in short: as §1
Streptococcus equinus = experiment: In vitro activity against Streptococcus bovis (A5169).; in short: as §1
Escherichia coli [11] = experiment: In vitro activity against Escherichia coli (DC-2); in short: as §3
Escherichia coli [12] = experiment: In vitro activity against Escherichia coli Juhl; in short: as §3
Streptococcus pyogenes [13] = experiment: In vitro activity against Streptococcus pyogenes (2548 INDUC).; in short: as §1
Bacteroides fragilis [14] = experiment: In vitro activity against Bacteroides fragilis (SFM2975-7); in short: as §2
Enterococcus faecium = experiment: In vitro activity against Enterococcus faecium (ATCC 8043).; in short: as §1
Staphylococcus aureus [15] = experiment: In vitro activity against Staphylococcus aureus(45 RAR2); in short: as §1
Clostridium perfringens [16] = experiment: In vitro activity against Clostridium perfringens (104AT13124)
Streptococcus agalactiae = experiment: In vitro activity against Streptococcus agalactiae (CMX 508).; in short: as §1
Streptococcus pyogenes [17] = experiment: In vitro activity against Streptococcus pyogenes(930 CONST).; in short: as §1
Phocaeicola vulgatus [18] = experiment: In vitro activity against Bacteroides vulgatus(SFBC 2375); in short: as §2
Pseudomonas aeruginosa [19] = experiment: In vitro activity against Pseudomonas aeruginosa (K799/WT).; in short: as §1
Veillonella parvula = experiment: In vitro activity against Veillonella parvula (ATCC 10790); in short: as §4
Klebsiella aerogenes = experiment: In vitro activity against Enterobacter aerogenes (ATCC 13048).; in short: as §1
Staphylococcus aureus [20] = experiment: In vitro activity against Staphylococcus aureus(45); in short: as §1
Staphylococcus aureus [21] = experiment: In vitro activity against Staphylococcus aureus (A5177); in short: as §1
Prevotella disiens = experiment: In vitro activity against Bacteroides disiens (ATCC 29426); in short: as §2
Escherichia coli [22] = experiment: In vitro activity against Escherichia coli (H560); in short: as §3
Clostridioides difficile [23] = experiment: In vitro activity against Clostridium difficile (ATCC 17857)
[24] = tested on: Peptostreptococcus anaerobius; experiment: In vitro activity against Peptostreptococcus anaerobius (ATCC 27337); in short: as §2
Clostridium perfringens [25] = experiment: In vitro activity against Clostridium perfringens (SFBC 2026)
Staphylococcus aureus [26] = experiment: In vitro activity against Staphylococcus aureus(CMX 686B); in short: as §1
Fusobacterium nucleatum = experiment: In vitro activity against Fusobacterium nucleatum (ATCC 25586); in short: as §2
Acinetobacter sp. = experiment: In vitro activity against Acinetobacter sp.(CMX 669).; in short: as §1
Bacteroides fragilis [27] = experiment: In vitro activity against Bacteroides fragilis (784); in short: as §2
Prevotella bivia = experiment: In vitro activity against t Bacteroides bivius(B 6140); in short: as §4
[28] = tested on: Bacteroides thetaiotaomicron; experiment: In vitro activity against Bacteroides thetaiotaomicron (ATCC 29742); in short: as §2
Hoylesella loescheii = experiment: In vitro activity against Bacteroides loescheii (ATCC 15930).; in short: as §2
[29] = tested on: Peptoniphilus asaccharolyticus; experiment: In vitro activity against Peptococcus asaccharolyticus (ATCC 14963).; in short: as §2
Streptococcus pyogenes [30] = experiment: In vitro activity against Streptococcus pyogenes (EES61); in short: as §1
Pseudomonas aeruginosa [31] = experiment: In vitro activity against Pseudomonas aeruginosa (BMH10); in short: as §1
Parvimonas micra = experiment: In vitro activity against Peptostreptococcus micros (ATCC 33270).; in short: as §2
Escherichia coli [32] = experiment: In vitro activity against Escherichia coli (KNK437); in short: as §3
Bacteroides fragilis [33] = experiment: In vitro activity against Bacteroides fragilis (SFM2929-1); in short: as §2
Staphylococcus aureus [34] = experiment: In vitro activity against Staphylococcus aureus(CMX 553); in short: as §1
Providencia stuartii = experiment: In vitro activity against Providencia stuartii (CMX 640); in short: as §1
Phocaeicola vulgatus [35] = experiment: In vitro activity against Bacteroides vulgatus(792); in short: as §2
Fusobacterium = experiment: In vitro activity against Fusobacterium sp.(GS-10); in short: as §2
Finegoldia magna = experiment: In vitro activity against Peptococcus magnus (ATCC 29328); in short: as §2
Pseudomonas aeruginosa [36] = experiment: In vitro activity against Pseudomonas aeruginosa (A5007).; in short: as §1
[37] = tested on: Bacteroides thetaiotaomicron; experiment: In vitro activity against Bacteroides thetaiotaomicron (106); in short: as §2
[38] = tested on: Staphylococcus epidermidis; experiment: In vitro activity against Staphylococcus epidermidis (3519); in short: as §1
Micrococcus luteus [39] = experiment: In vitro activity against Micrococcus luteus (ATCC 4698); in short: as §1
Staphylococcus aureus [40] = experiment: In vitro activity against Staphylococcus aureus(CMX 503A); in short: as §1
[41] = tested on: Bacteroides thetaiotaomicron; experiment: In vitro activity against Bacteroides thetaiotaomicron (SFM2975-2); in short: as §2

With `Cl.N[C@@H]1CCN(c2nc3c(cc2F)c(=O)c(C(=O)O)cn3-c2ccc(F)cc2F)C1` the MIC (Klebsiella pneumoniae) was 0.05 µg/mL, the MIC (Clostridioides difficile [1]) was 4 µg/mL and the MIC [2] was 1 µg/mL. The MIC (Clostridium perfringens [3]) was 0.25 µg/mL, the MIC (Thomasclavelia ramosa) was 2 µg/mL and the MIC (Escherichia coli [4]) was 0.01 µg/mL. It also gave an MIC (Staphylococcus aureus [5]) of 0.05 µg/mL, an MIC (Peptostreptococcus) of 0.5 µg/mL and an MIC (Bacteroides fragilis [6]) of 2 µg/mL. The MIC [7] was 8 µg/mL, the MIC (Cutibacterium acnes) was 1 µg/mL and the MIC (Bacteroides fragilis [8]) was 2 µg/mL. For the same compound, the MIC (Burkholderia cepacia) was 6.2 µg/mL, the MIC (Bacteroides fragilis [9]) was 2 µg/mL and the MIC (Micrococcus luteus [10]) was 3.1 µg/mL. For the same compound, the MIC (Streptococcus equinus) was 0.39 µg/mL, the MIC (Escherichia coli [11]) was 0.39 µg/mL and the MIC (Escherichia coli [12]) was 0.05 µg/mL. It also gave an MIC (Streptococcus pyogenes [13]) of 0.2 µg/mL, an MIC (Bacteroides fragilis [14]) of 4 µg/mL and an MIC (Enterococcus faecium) of 0.39 µg/mL. The MIC (Staphylococcus aureus [15]) was 0.1 µg/mL, the MIC (Clostridium perfringens [16]) was 0.25 µg/mL and the MIC (Streptococcus agalactiae) was 0.39 µg/mL. For the same compound, the MIC (Streptococcus pyogenes [17]) was 0.39 µg/mL, the MIC (Phocaeicola vulgatus [18]) was 1 µg/mL and the MIC (Pseudomonas aeruginosa [19]) was 0.39 µg/mL. It also gave an MIC (Veillonella parvula) of 0.5 µg/mL, an MIC (Klebsiella aerogenes) of 0.2 µg/mL and an MIC (Staphylococcus aureus [20]) of 0.1 µg/mL. For the same compound, the MIC (Staphylococcus aureus [21]) was 0.1 µg/mL, the MIC (Prevotella disiens) was 2 µg/mL and the MIC (Escherichia coli [22]) was 0.05 µg/mL. The MIC (Clostridioides difficile [23]) was 4 µg/mL, the MIC [24] was 0.5 µg/mL and the MIC (Clostridium perfringens [25]) was 0.25 µg/mL. The MIC (Staphylococcus aureus [26]) was 0.05 µg/mL, the MIC (Fusobacterium nucleatum) was 2 µg/mL and the MIC (Acinetobacter sp.) was 0.1 µg/mL. For the same compound, the MIC (Bacteroides fragilis [27]) was 2 µg/mL, the MIC (Prevotella bivia) was 2 µg/mL and the MIC [28] was 8 µg/mL. For the same compound, the MIC (Hoylesella loescheii) was 4 µg/mL, the MIC [29] was 0.25 µg/mL and the MIC (Streptococcus pyogenes [30]) was 0.39 µg/mL. It also gave an MIC (Pseudomonas aeruginosa [31]) of 0.2 µg/mL, an MIC (Parvimonas micra) of 0.12 µg/mL and an MIC (Escherichia coli [32]) of 0.39 µg/mL. The MIC (Bacteroides fragilis [33]) was 2 µg/mL, the MIC (Staphylococcus aureus [34]) was 0.1 µg/mL and the MIC (Providencia stuartii) was 1.56 µg/mL. For the same compound, the MIC (Phocaeicola vulgatus [35]) was 2 µg/mL, the MIC (Fusobacterium) was 2 µg/mL and the MIC (Finegoldia magna) was 0.5 µg/mL. For the same compound, the MIC (Pseudomonas aeruginosa [36]) was 0.39 µg/mL, the MIC [37] was 8 µg/mL and the MIC [38] was 0.1 µg/mL. For the same compound, the MIC (Micrococcus luteus [39]) was 1.56 µg/mL, the MIC (Staphylococcus aureus [40]) was 0.1 µg/mL and the MIC [41] was 4 µg/mL.
